Experiments:
[1] = test system: Enterococcus faecalis; assay: Bactericidal activity against 12 hrs peripheral compartment culture samples of Enterococcus faecalis Ef1497 MutM3 in two-compartment pharmacokinetic/pharmacodynamic model assessed as effect on bacterial count at 200 mg, bid administered as 0.5 hr infusion; type: functional
In short: (§1)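 Two-compartment hollow-fibre model in cation-adjusted, protein-free MH broth, 37°C. Linezolid given as simulated 0.5-h infusion twice daily. Inoculum grown 18 h, concentrated 50-fold and placed in the peripheral compartment 3 h before t0. Peripheral samples at set times counted by dilution plating. First 10-fold dilution not plated, limiting detection to 2–3 log10 CFU/ml. Δlog CFU/ml taken from t0 count. Duplicates.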

[2] = test system: Staphylococcus aureus; assay: Bactericidal activity against 12.5 hrs peripheral compartment culture samples of Staphylococcus aureus RN4220 in two-compartment pharmacokinetic/pharmacodynamic model assessed as effect on bacterial count at 600 mg, bid administered as 0.5 hr infusion; type: functional
In short: (§2)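 An 18-h culture concentrated 50-fold was injected into the peripheral compartment 3 h pre-sampling (~10^8 CFU/ml E. faecalis, 10^9 S. aureus). Counts came from dilution plating (detection limit 2–3 log10 CFU/ml), expressed as Δlog CFU/ml from treatment start. Run in duplicate.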

[3] = test system: Enterococcus faecalis; assay: Bactericidal activity against 2 hrs peripheral compartment culture samples of Enterococcus faecalis Ef1497 in two-compartment pharmacokinetic/pharmacodynamic model assessed as effect on bacterial count at 600 mg, bid administered as 0.5 hr infusion; type: functional; in short: as §2
[4] = test system: Staphylococcus aureus subsp. aureus RN4220; assay: AUBC (0 to 24 hrs) in Staphylococcus aureus RN4220MutS2 in two-compartment pharmacokinetic/pharmacodynamic model at 600 mg, bid administered as 0.5 hr infusion for 2 days; type: functional
In short: (§3)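 Hollow-fibre two-compartment model in cation-adjusted, protein-free MH broth at 37°C. Human total-plasma linezolid profile simulated as 0.5-h infusion every 12 h for 48 h. Concentrated 18-h culture injected into the peripheral compartment 3 h before first sample, giving about 10^8 (E. faecalis) or 10^9 (S. aureus) CFU/ml. Viable counts by dilution plating over 0–24 h. Area indices calculated versus growth control curve. Duplicate runs.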

[5] = Cmax in two-compartment pharmacokinetic/pharmacodynamic model at 600 mg, bid administered as 0.5 hr infusion over 24 hrs; type: ADME, organism-based; design: dose 600 mg; conditions: iv
[6] = in vivo; conditions: iv, 600 mg
[7] = Mean residence time in two-compartment pharmacokinetic/pharmacodynamic model at 200 mg, bid administered as 0.5 hr infusion over 24 hrs; type: ADME, organism-based; conditions: in vivo, iv
[8] = test system: Enterococcus faecalis; assay: Bactericidal activity against 0.5 hrs peripheral compartment culture samples of Enterococcus faecalis Ef1497 MutM3 in two-compartment pharmacokinetic/pharmacodynamic model assessed as effect on bacterial count at 200 mg, bid administered as 0.5 hr infusion; type: functional; in short: as §1
[9] = Total clearance in two-compartment pharmacokinetic/pharmacodynamic model at 600 mg, bid administered as 0.5 hrs infusion; type: ADME, organism-based; conditions: iv
[10] = test system: Staphylococcus aureus subsp. aureus RN4220; assay: AUBC (0 to 24 hrs) in Staphylococcus aureus RN4220 in two-compartment pharmacokinetic/pharmacodynamic model at 600 mg, bid administered as 0.5 hr infusion for 2 days; type: functional; in short: as §3
[11] = in vitro; conditions: two-compartment pharmacokinetic/pharmacodynamic model, iv, 800 mg
[12] = test system: Enterococcus faecalis; assay: Bactericidal activity against 24 hrs peripheral compartment culture samples of Enterococcus faecalis Ef1497 in two-compartment pharmacokinetic/pharmacodynamic model assessed as effect on bacterial count at 600 mg, bid administered as 0.5 hr infusion; type: functional; in short: as §2
[13] = Total clearance in two-compartment pharmacokinetic/pharmacodynamic model at 200 mg, bid administered as 0.5 hr infusion over 24 hrs; type: ADME, organism-based; conditions: in vivo, iv
[14] = AUC in two-compartment pharmacokinetic/pharmacodynamic model at 600 mg, bid administered as 0.5 hr infusion over 24 hrs; type: ADME; design: dose 600 mg, time < 24 hr; conditions: in vivo, iv
[15] = test system: Staphylococcus aureus; assay: Bactericidal activity against 12.5 hrs peripheral compartment culture samples of Staphylococcus aureus RN4220 MutS2 in two-compartment pharmacokinetic/pharmacodynamic model assessed as effect on bacterial count at 600 mg, bid administered as 0.5 hr infusion; type: functional; in short: as §2
[16] = test system: Staphylococcus aureus; assay: Bactericidal activity against 13 hrs peripheral compartment culture samples of Staphylococcus aureus RN4220 MutS2 in two-compartment pharmacokinetic/pharmacodynamic model assessed as effect on bacterial count at 600 mg, bid administered as 0.5 hr infusion; type: functional; in short: as §2
[17] = test system: Enterococcus faecalis; assay: Bactericidal activity against 13 hrs peripheral compartment culture samples of Enterococcus faecalis Ef1497 MutM3 in two-compartment pharmacokinetic/pharmacodynamic model assessed as effect on bacterial count at 200 mg, bid administered as 0.5 hr infusion; type: functional; in short: as §2
[18] = test system: Enterococcus faecalis; assay: Bactericidal activity against 13 hrs peripheral compartment culture samples of Enterococcus faecalis ATCC 29212 in two-compartment pharmacokinetic/pharmacodynamic model assessed as effect on bacterial count at 200 mg, bid administered as 0.5 hr infusion; type: functional; in short: as §2
[19] = test system: Staphylococcus aureus; assay: Bactericidal activity against 13 hrs peripheral compartment culture samples of Staphylococcus aureus RN4220 in two-compartment pharmacokinetic/pharmacodynamic model assessed as effect on bacterial count at 600 mg, bid administered as 0.5 hr infusion; type: functional; in short: as §2
[20] = test system: Enterococcus faecalis; assay: Bactericidal activity against 14 hrs peripheral compartment culture samples of Enterococcus faecalis Ef1497 in two-compartment pharmacokinetic/pharmacodynamic model assessed as effect on bacterial count at 800 mg, bid administered as 0.5 hr infusion; type: functional; in short: as §2
[21] = AUC in two-compartment pharmacokinetic/pharmacodynamic model at 600 mg, bid administered as 0.5 hrs infusion; type: ADME; conditions: iv
[22] = test system: Staphylococcus aureus; assay: Bactericidal activity against 2 hrs peripheral compartment culture samples of Staphylococcus aureus RN4220 in two-compartment pharmacokinetic/pharmacodynamic model assessed as effect on bacterial count at 600 mg, bid administered as 0.5 hr infusion; type: functional; in short: as §2
[23] = test system: Enterococcus faecalis; assay: Bactericidal activity against 24 hrs peripheral compartment culture samples of Enterococcus faecalis ATCC 29212 in two-compartment pharmacokinetic/pharmacodynamic model assessed as effect on bacterial count at 200 mg, bid administered as 0.5 hr infusion; type: functional; in short: as §2
[24] = test system: Enterococcus faecalis; assay: T>MIC in Enterococcus faecalis Ef1497 MutM3 in two-compartment pharmacokinetic/pharmacodynamic model at 600 mg, bid administered as 0.5 hr infusion for 2 days; type: functional
[25] = test system: Enterococcus faecalis; assay: T>MIC in Enterococcus faecalis Ef1497 in two-compartment pharmacokinetic/pharmacodynamic model at 600 mg, bid administered as 0.5 hr infusion for 2 days; type: functional
[26] = AUC in healthy human at 600 mg, iv, bid administered as 0.5 hr infusion; type: ADME, organism-based; conditions: plasma
[27] = test system: Staphylococcus aureus; assay: Bactericidal activity against 12 hrs peripheral compartment culture samples of Staphylococcus aureus RN4220 MutS2 in two-compartment pharmacokinetic/pharmacodynamic model assessed as effect on bacterial count at 600 mg, bid administered as 0.5 hr infusion; type: functional; in short: as §2
[28] = test system: Enterococcus faecalis; assay: Bactericidal activity against 14 hrs peripheral compartment culture samples of Enterococcus faecalis ATCC 29212 in two-compartment pharmacokinetic/pharmacodynamic model assessed as effect on bacterial count at 200 mg, bid administered as 0.5 hr infusion; type: functional; in short: as §2
[29] = test system: Enterococcus faecalis; assay: AUBC (0 to 24 hrs) in Enterococcus faecalis Ef1497 MutM3 in two-compartment pharmacokinetic/pharmacodynamic model at 600 mg, bid administered as 0.5 hr infusion for 2 days; type: functional; in short: as §3

Which results are given for `CC(=O)NC[C@H]1CN(c2ccc(N3CCOCC3)c(F)c2)C(=O)O1` [LINEZOLID]?
log10CFU/ml [1]: 0.29; log10CFU/ml [2]: -0.26; log10CFU/ml [3]: 0.08; AUBC [4]: 228.8 log10CFU/ml.hr; Cmax [5]: 14.6 µg/mL; half-life [6]: 6.18 h; MRT [7]: 7.95 h; log10CFU/ml [8]: -0.009; clearance [9]: 232 mL/min; AUBC [10]: 229.4 log10CFU/ml.hr; half-life at 0.5 h [11]: 5.01 h; log10CFU/ml [12]: 0.35; clearance [13]: 252 mL/min; AUC at 24 h [14]: 35.4 µg·h/mL; log10CFU/ml [15]: -0.06; log10CFU/ml [16]: -0.81; log10CFU/ml [17]: 0.23; log10CFU/ml [18]: 0.28; log10CFU/ml [19]: -0.22; log10CFU/ml [20]: -0.05; AUC at 0.5 h [21]: 43 µg·h/mL; log10CFU/ml [22]: -0.26; log10CFU/ml [23]: 0.83; fT>MIC [24]: 0%; fT>MIC [25]: 69%; AUC at 0.5 h [26]: 88.1 µg·h/mL; log10CFU/ml [27]: 0.21; log10CFU/ml [28]: 0.55; AUBC [29]: 217.1 log10CFU/ml.hr
